# DAGLB inhibitor – DAGLB lipase inhibitors, primary screen, biochemical, fluorescence, HTS; HEK293T DAGLB membrane lysate, EnzChek fluorogenic substrate; Diacylglycerol lipase-beta (Homo sapiens), Q8NCG7; hit rate 0.059% among 340,000; inhibition, % at 5.17 µM; in the data active = inhibition above about 34%;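 note: 0% = enzyme with vehicle and 100% = wells lacking enzyme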
# Target sequence (Q8NCG7 whole entry, looked up): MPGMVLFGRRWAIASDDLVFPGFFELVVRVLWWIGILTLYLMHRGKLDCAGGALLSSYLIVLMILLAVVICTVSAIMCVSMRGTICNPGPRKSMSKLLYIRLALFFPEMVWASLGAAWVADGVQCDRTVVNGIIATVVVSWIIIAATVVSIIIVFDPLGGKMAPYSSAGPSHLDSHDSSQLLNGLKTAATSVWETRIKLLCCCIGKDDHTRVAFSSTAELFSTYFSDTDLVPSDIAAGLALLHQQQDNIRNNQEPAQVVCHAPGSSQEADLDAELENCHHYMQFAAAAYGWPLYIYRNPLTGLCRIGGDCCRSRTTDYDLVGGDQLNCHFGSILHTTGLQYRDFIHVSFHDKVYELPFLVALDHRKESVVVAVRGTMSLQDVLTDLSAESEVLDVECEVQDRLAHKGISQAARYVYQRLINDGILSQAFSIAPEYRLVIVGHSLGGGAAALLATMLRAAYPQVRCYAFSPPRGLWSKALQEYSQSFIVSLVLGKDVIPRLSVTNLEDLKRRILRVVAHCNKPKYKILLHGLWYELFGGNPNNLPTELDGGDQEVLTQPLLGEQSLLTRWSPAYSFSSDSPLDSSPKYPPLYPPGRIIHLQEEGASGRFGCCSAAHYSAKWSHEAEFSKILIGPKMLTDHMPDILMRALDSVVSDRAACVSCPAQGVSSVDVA
# MT1-MMP act inh – blockers of MT1-MMP proenzyme processing, primary screen, HT1080 RFP-PRO-GFP cells, GFP/RFP fluorescence; Matrix metalloproteinase-14 (Homo sapiens), P50281; GFP/RFP ratio fluorescence, overnight; percent of plate control window, DMSO zero; GFP/RFP ratio change, % at 20 µM; hit rate 0.061% among 360,000; AID 651647, 2012;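 active = GFP/RFP ratio change of at least 30% with cell ATP level not reduced by more than half and red fluorescence within 50% of control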
#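 Test system: HT1080 RFP-PRO-GFP cells; Benchmarks: DMSO and RFP-L50D-GFP cell wells; Timing: cells overnight before dosing, compound overnight, 37 °C, 5% CO2; Compound: one 20 µM compound dose with 1% DMSO; Read-out: GFP/RFP fluorescence ratio.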
# SKN-1 block – suppressors of acrylamide-induced Pgst-4::GFP reporter in worms, primary screen, SKN-1 inhibitor project, whole organism, uHTS, GFP/RFP fluorescence ratio, strain VP596; C. elegans VP596 Pgst-4::GFP/RFP ratio, 24 h; inhibition, % at 21.8 µM; hit rate 0.49% among 360,000;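 active = interference check ratio from 0.5 to 1.5 plus GFP to RFP signal ratio inhibition reaching or exceeding a fixed threshold, cut at about 30% in these data, passing the limit was not always enough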
# hiPSC survival – enhancers of single-cell hiPSC survival, primary screen, ATPlite luminescence; 100% = ROCK inhibitor wells, 0% = DMSO; survival enhancement, % at 20 µM; hit rate 0.044% among 360,000; AID 602274, 2012; in the data active = survival enhancement above about 18%;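 note: cells exposed to compounds for 16 hours before the ATP read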
# Cneo AK release – Cryptococcus neoformans cell lysis inducers, primary screen, AK release luminescence, single concentration. hit rate 0.2% among 360,000. AID 651654, 2012. C. neoformans lysis, adenylate kinase release luminescence, 4 h; normalised: neutral wells 0, clomiphene wells 100. lysis activity, % at 15 µM;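 active = mean lysis activity across replicates of at least 80%, whatever share of replicates individually reach that level; inactive = mean lysis activity below 80%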
#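 Material: C. neoformans cells; Schedule: 4 h static compound exposure, 37 °C, read 1 h post-reagent; Measured by: adenylate kinase release luminescence; Read-out: signal increase indicating cell lysis; Controls: Clomiphene as positive lysis control.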
# Ecoli rRNA inh – reduced GFP signal of wild-type E. coli, primary screen, bacterial rRNA inhibitor project, GFP/RFP fluorescence, OD600, single point; hit rate 1.6% among 350,000; GFP signal change (wild-type ribosome), % (test concentration not listed); E. coli WT GFP vs humanized-ribosome RFP mutants, 24 h; hits give low values; DMSO median 0, no signal -100;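 active = significant combined selectivity score with lowered wild-type GFP, culture density cut under 30%, mutant RFP and density less affected; inactive = any of these conditions unmet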
# * marks the source's active call; other numbers are inactive results; / = no result given. In the library only some 1.8% were active in any assay of this set; here they are far more common.
SMILES,DAGLB inhibitor,MT1-MMP act inh,SKN-1 block,hiPSC survival,Cneo AK release,Ecoli rRNA inh
Oc1ccc(O)c(C=NNC(=S)NC2CC3CC2C2C=CCC32)c1 (stereo not drawn),8,1,10,0,-5,-63
C=CCn1c(-c2c[nH]c3ccccc23)n[nH]c1=S,1,2,24,2,2,/
Cc1cc(OCc2nc(-c3cccs3)no2)cc(C)c1Cl,-14,-2,-1,2,-1,-2
Nc1ccc(C(=O)Nc2ccc3nc(-c4ccncc4)[nH]c3c2)cc1,-6,7,-9,1,/,-33*
C[C@@H]1CN([C@@H](C)CO)C(=O)Cc2cc(NC(=O)Nc3ccc4c(c3)OCO4)ccc2O[C@H]1CN(C)C(=O)Nc1ccccc1,/,/,/,/,-4,1
O=C(Cc1ccccn1)N[C@@H]1CC[C@@H](CC(=O)N2CCCCC2)O[C@@H]1CO,/,/,/,/,3,2
COc1ccc(-c2ccc(C(=O)NCCN(C)C)c3occc23)c(C)c1,/,5,17,4,0,4
CCN1CCN(c2ccc(NC(=O)c3ccc([N+](=O)[O-])o3)cc2Cl)CC1,-2,-4,7,-1,/,-38*
C[C@@H]1CN([C@@H](C)CO)C(=O)c2cc(C#Cc3ccccc3)cnc2O[C@@H]1CN(C)C(=O)C1CC1,/,/,/,/,1,-4
O=C(CSc1ccncc1)Nc1ccc(S(=O)(=O)Nc2nccs2)cc1,0,-1,-8,0,/,5
Cc1ccc(S(=O)(=O)N[C@H]2CC[C@@H](CCNC(=O)C3CCCC3)O[C@H]2CO)cc1,/,/,/,/,57,2
Cc1ccc2oc(-c3cccc(N)c3)nc2c1,-1,1,3,-2,-5,-23*
CN1/C(=C\C(=O)Nc2cccc(Cl)c2)C(C)(C)c2ccccc21,-4,8,50*,0,0,-27
COC(=O)c1ccsc1NC(=O)C1COc2ccccc2O1 (stereo not drawn),-20,-6,6,0,-3,-32*
C[C@H](CO)N1C[C@H](C)[C@@H](CN(C)S(=O)(=O)c2cn(C)cn2)OCc2ccccc2-c2c(n(C)c3ccccc23)C1=O,/,/,/,/,0,-10
NC(=O)C1CCN(C2=C(NS(=O)(=O)c3ccc(Br)cc3)C(=O)c3ccccc3C2=O)CC1,24,2,8,0,37,-31*
C[C@@H]1CN([C@@H](C)CO)C(=O)Cc2cc(NC(=O)CCCCCC(=O)Nc3ccccc3N)ccc2O[C@H]1CN(C)C(=O)Nc1ccccc1,/,/,/,/,/,0
C=C1[C@@H](O)[C@H](Cc2ccccc2)N(Cc2ccccc2Br)S1(=O)=O,6,-4,-3,4,-1,-23*
O=[N+]([O-])c1ccccc1C=NNC(=S)NN=Cc1ccccc1[N+](=O)[O-],2,3,9,-3,2,-20*
COC(=O)[C@@H](Cc1c[nH]c2ccccc12)NCc1ccc(B(O)O)cc1,-1,2,14,1,10,-12
COc1ccccc1NC(=O)c1ccc(C(=O)c2ccccc2)o1,-18,-1,6,0,-1,-32*
O=C(NCCN1CCCCC1)[C@H]1N[C@H]2c3ccc(-c4ccncc4)c(=O)n3C[C@H]2[C@@H]1CO,/,/,/,/,98*,4
COc1ccccc1NC(=O)COc1ccc2ccccc2c1,-18,4,3,-1,2,-31*
O=C(NCC1CCCCC1)[C@H]1[C@H](CO)[C@H]2Cn3c(ccc(-c4ccccc4F)c3=O)[C@@H]1N2,/,/,/,/,-1,-1
O=C1CN(C(=O)c2ccc(Cl)c(S(=O)(=O)N3CCc4ccccc43)c2)c2ccccc2N1,0,-6,-5,0,1,-35*
